Like-named read-outs stand apart in the source and are kept apart here.
Columns and labels:
[1] = test system: U-87MG cells; assay: MTT cell viability assay, U-87MG; format: cell-based; conditions: Homo sapiens
Summary of the method: (§1)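 U-87MG (RPMI-1640, 7.5 × 10³ cells/well, 24 h attachment) and AGO1522 (low-glucose DMEM) grown with 10% FBS and pen/strep at 37°C, 5% CO₂. DMSO stocks diluted in medium to 3, 6.25, 12.5, 25, 50 and 100 µM, for 24 and 48 h. MTT 5 mg/ml for 4 h, formazan dissolved in DMSO, A570 nm. Viability relative to untreated cells; IC50 calculated. Triplicates, three experiments.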

[2] = test system: AGO1522 cells; assay: MTT cell viability assay, AGO1522; format: cell-based, human; conditions: for IC50: Homo sapiens, Skin fibroblast
Summary of the method: as §1

[3] = test system: intracellular ROS in U-87MG cells; assay: Intracellular ROS assay with DCFH-DA probe; format: cell-based, human; conditions: 11.91 M (so in the source), 12 hours, P < 0.01
Summary of the method: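 6 × 10⁵ U-87MG cells/well attached for 24 h, then given 11.91 µM for 12 h. Loaded with DCFH-DA (10 µM final) in serum-free medium for 30 min at 37°C in the dark and washed twice with RPMI 1640. DCF fluorescence of 1 × 10⁴ cells read on a fluorescence plate reader as RFU. Three independent experiments.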

[4] = test system: U-87MG cells; assay: PI staining cell cycle analysis by flow cytometry; format: cell-based, human; conditions: 11.91 µM, 24 hours
Summary of the method: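 6 × 10⁵ U-87MG cells/well attached for 24 h, then given 11.91 µM for 24 h. Detached with trypsin-EDTA at 37°C for 2 min, fixed in cold 70% ethanol for 1 h. Stained 30 min at RT in the dark in 1 ml 0.1% sodium citrate with 0.05 mg PI and 50 µg RNase. Sub-G1, G0/G1, S and G2/M percentages by flow cytometry.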

[5] = test system: caspase-3 activity in U-87MG cells; assay: Caspase-3/CPP32 fluorometric activity assay; format: cell-based, human; conditions: 11.91 µM, 24 hours (method: 12 hours), P<0.01
[6] = 24 h, read-out: IC50 U-87MG 24 hours
[7] = 48 h, read-out: IC50 U-87MG 48 hours
[8] = 24 h, read-out: IC50 AGO1522 24 hours
[9] = 48 h, read-out: IC50 AGO1522 48 hours

## O=c1[nH]c(O)c(C2C([N+](=O)[O-])=C3NCCN3c3nc4cc(Cl)ccc4cc32)c(=O)[nH]1 (stereo not drawn) [5e, 5-(9-chloro-4-nitro-1,2,3,5-tetrahydrobenzo[g]imidazo[1,2-a] [1,8]naphthyridin-5-yl) -6-hydroxypyrimidine-2,4 (1H, 3H) -dione]
[1]; [6]
  IC50: 22.6 ± 0.84 µM
[1]; [7]
  IC50: 16.3 ± 1.03 µM
[2]; [8]
  IC50: 43 ± 0.89 µM
[2]; [9]
  IC50: 22.9 ± 0.95 µM

## 5-(6-bromo-2-chloroquinolin-3-yl)-9a-hydroxy-8,8-dimethyl-4-nitro-2,3,5,5a,7,8,9,9a-octahydroimidazo[1,2-a]quinolin-6(1H)-one [5c]
[3]
  level of ROS compared to unexposed cells: significantly higher
[4]
  cells in G1: 41%
[5]
  caspase 3 activation compared to unexposed cells: significant increase
[2]; AGO1522 cells, in words
  effects on normal skin cells of AGO1522: minimal effects

## CC(=O)O[C@H]1C(=O)[C@@]2(C)[C@H]([C@H](OC(=O)c3ccccc3)[C@]3(O)C[C@H](OC(=O)[C@H](O)[C@@H](NC(=O)c4ccccc4)c4ccccc4)C(C)=C1C3(C)C)[C@]1(OC(C)=O)CO[C@@H]1C[C@@H]2O [Paclitaxel, reference compound]
[1]; [6]
  IC50: 17.4 ± 0.85 µM
[1]; [7]
  IC50: 42.2 ± 0.78 µM
[2]; [8]
  IC50: 42.9 ± 1.42 µM
[2]; [9]
  IC50: 25.8 ± 1.09 µM

From publication PMC9930943 (Asian Pacific Journal of Cancer Prevention : APJCP, 2022)
